Reference: PMC12171725 (RSC Advances, 2025)
In brackets after ≈: the same amount, converted by molar mass.

Columns and labels:
[1] = system: methicillin-resistant Staphylococcus aureus (MRSA USA300); test: MIC by broth microdilution; type: cell-based; settings: MRSA|USA300, read-out: MIC S. aureus USA300
Method in brief: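 MRSA USA300 was grown overnight at 37 °C on tryptone soy agar, adjusted to 0.5 McFarland, then diluted in cation-adjusted Mueller-Hinton broth to ∼5 × 10^5 CFU ml−1. […] Plates were incubated aerobically at 37 °C for 18–20 h, following CLSI broth microdilution.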

[2] = system: Acinetobacter baumannii AB5075; test: MIC by broth microdilution; type: cell-based; settings: AB5075, read-out: MIC A. baumannii AB5075, broth microdilution, 37 °C, 18–20 hours
MRSA USA300 biofilms = test: Disruption of mature MRSA biofilms; type: cell-based, Staphylococcus aureus; settings: at 4× MIC
erythrocytes = test: Hemolysis; type: cell-based; settings: LC lytic concentration 30%
MTT cytotoxicity assay = type: cell-based; settings: human, HEK293 cells (human embryonic kidney cell line)

Row | Compound | MIC [1] [µg/mL] | MIC [2] [µg/mL] | percentage of biofilm disruption relative to untreated controls (MRSA USA300 biofilms) | Hemolysis LC (erythrocytes) [mg/mL] | IC50 (MTT cytotoxicity assay) [µM]
1 | CCNS(=O)(=O)c1ccc(-n2nnc(C(C)=NNC(=N)N)c2C)cc1 [Compound 17, 2-(1-(1-(4-(N-Ethylsulfamoyl)phenyl)-5-methyl-1H-1,2,3-triazol-4-yl)ethylidene)hydrazine-1-carboximidamide] | > 64 | > 64 | – | – | –
2 | CCCCNS(=O)(=O)c1ccc(-n2nnc(C(C)=NNC(=N)N)c2C)cc1 [Compound 18, 2-(1-(1-(4-(N-Butylsulfamoyl)phenyl)-5-methyl-1H-1,2,3-triazol-4-yl)ethylidene)hydrazine-1-carboximidamide] | > 64 | > 64 | – | – | –
3 | CCCCCCNS(=O)(=O)c1ccc(-n2nnc(C(C)=NNC(=N)N)c2C)cc1 [Compound 20, 2-(1-(1-(4-(N-Hexylsulfamoyl)phenyl)-5-methyl-1H-1,2,3-triazol-4-yl)ethylidene)hydrazine-1-carboximidamide] | 16 (≈ 38 µM) | 16 (≈ 38 µM) | – | – | –
4 | CCCCCCCCNS(=O)(=O)c1ccc(-n2nnc(C(C)=NNC(=N)N)c2C)cc1 [Compound 22, 2-(1-(5-Methyl-1-(4-(N-octylsulfamoyl)phenyl)-1H-1,2,3-triazol-4-yl)ethylidene)hydrazine-1-carboximidamide] | 64 (≈ 143 µM) | 64 (≈ 143 µM) | – | – | –
5 | CCCCCCCCCNS(=O)(=O)c1ccc(-n2nnc(C(C)=NNC(=N)N)c2C)cc1 [Compound 23, 2-(1-(5-Methyl-1-(4-(N-nonylsulfamoyl)phenyl)-1H-1,2,3-triazol-4-yl)ethylidene)hydrazine-1-carboximidamide] | – | 64 (≈ 138 µM) | 70–80% | >10 | 52.4
6 | CN[C@H](CC(C)C)C(=O)N[C@H]1C(=O)N[C@@H](CC(N)=O)C(=O)N[C@H]2C(=O)N[C@H]3C(=O)N[C@H](C(=O)N[C@H](C(=O)O)c4cc(O)cc(O)c4-c4cc3ccc4O)[C@H](O)c3ccc(c(Cl)c3)Oc3cc2cc(c3O[C@@H]2O[C@H](CO)[C@@H](O)[C@H](O)[C@H]2O[C@H]2C[C@](C)(N)[C@H](O)[C@H](C)O2)Oc2ccc(cc2Cl)[C@H]1O [Vancomycin, reference compound] | 1 (≈ 0.69 µM) | – | – | – | –
